Screens: PubChem BioAssay, several laboratories
VIM-2 inhibitor: inhibitors of Pseudomonas aeruginosa VIM-2 metallo-beta-lactamase; purified VIM-2, nitrocefin hydrolysis, epi-absorbance fluorescence; inhibition, % at 5.6 µM; 290,000 compounds, 0.89% hits; AID 1527;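 active = inhibition above the mean of all tested compounds plus 3 SD, cutoff set per screening run, cut at about 7.5% in these data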;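 also: red hydrolysis product quenches plate fluorescence so inhibitors raise well fluorescence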
core dimer inh: blocks dimerization of HCV core protein; TR-FRET GST/Flag-core106 dimerization, 1536-well; inhibition, % at 5 µM; 300,000 compounds, 0.33% hits; AID 1899;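 active = inhibition above the mean of all tested compounds plus 3 SD, set per screening campaign, cut at about 45% in these data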
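test system = GST/Flag-tagged HCV core106 proteins | probe or stimulus = Eu donor and XL665 acceptor anti-tag antibodies | times = compound-protein-antibody incubation 4 h at 22.5 °C | signal = TR-FRET, excitation 340 nm, emission 617 and 671 nm | measure = percent inhibition of core106 dimerization signal | controls = wells lacking GST-core106 and wells with excess unlabelled core106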
PHOSPHO1 block: PHOSPHO1 (human) inhibition; Q8TCT1; recombinant PHOSPHO1, absorbance phosphatase assay; inhibition, % at 13.3 µM; 290,000 compounds, 1.1% hits; AID 1565; in the data active = inhibition above about 60%
Target sequence (Q8TCT1 whole entry, looked up): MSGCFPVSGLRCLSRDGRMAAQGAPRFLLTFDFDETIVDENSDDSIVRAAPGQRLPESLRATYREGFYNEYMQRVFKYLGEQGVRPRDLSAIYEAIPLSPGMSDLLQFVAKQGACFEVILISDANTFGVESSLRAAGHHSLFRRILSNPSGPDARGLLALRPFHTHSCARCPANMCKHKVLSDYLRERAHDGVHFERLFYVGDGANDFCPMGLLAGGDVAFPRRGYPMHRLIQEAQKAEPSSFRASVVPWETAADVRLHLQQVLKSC
IMP-1 inh: blocks Pseudomonas aeruginosa IMP-1 metallo-beta-lactamase; purified IMP-1, nitrocefin hydrolysis, epi-absorbance fluorescence; inhibition, % at 5.6 µM; 290,000 compounds, 0.45% hits; AID 1556;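 active = inhibition above the mean plus 3 SD of all compounds in the same screening run, cut at about 4.5% in these data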
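System: purified IMP-1 / Input: IMP-1 dispensed at 0.2 nM / Medium: 50 mM HEPES pH 7.1, 50 µM ZnSO4, 0.05% Brij 35 / Timing: 15 min enzyme–compound preincubation, then 25 min nitrocefin reaction, 25 °C / Technique: plate fluorescence quenching by hydrolysis product, ex 480/em 530 nm / Repeats: singlicate testing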
HCV NS3 hel inh: blocks Hepatitis C virus NS3 helicase unwinding | inhibition, % at 10.9 µM | AID 1800 | NS3 helicase DNA unwinding, Cy5 molecular beacon fluorescence | 290,000 compounds, 0.56% hits;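 active = inhibition above the mean of all tested compounds plus 3 SD, set per campaign, cut at about 35% in these data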
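Assay system: hepatitis C virus NS3 helicase domain fragment enzyme. Also added: annealed dual-labelled DNA beacon duplex, ATP-started. Timing: 1 h reaction at 25 °C, ATP-initiated. Technique: Cy5 fluorescence at 0 and 60 min, beacon hairpin quenching. Evaluation: % inhibition of unwinding. Replication: one well per compound.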
SUMO HTRF inh: blocks human SUMOylation mediated by UBC9; P63279; HTRF SUMOylation assay, SAE1/SAE2 + UBC9, in vitro; inhibition, % at 35 µM; 290,000 compounds, 0.36% hits; AID 2006; in the data active = inhibition above about 50%, passing the limit was not always enough
Target sequence (P63279 whole entry, looked up): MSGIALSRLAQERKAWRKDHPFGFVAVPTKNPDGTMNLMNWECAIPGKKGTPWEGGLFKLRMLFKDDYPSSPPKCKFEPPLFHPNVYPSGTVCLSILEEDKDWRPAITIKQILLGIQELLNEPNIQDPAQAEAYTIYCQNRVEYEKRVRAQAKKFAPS
Numbers stand for hits. A selection: hits, their analogues and other compounds. The true share with any hit is near 3.1%.

What do the screens show for `COc1cc(C2Nc3c(F)cccc3C3C=CCC32)cc(Br)c1OC` (stereo unspecified)?
VIM-2 inhibitor: inactive; core dimer inh: 46.3; PHOSPHO1 block: inactive; IMP-1 inh: inactive; HCV NS3 hel inh: inactive; SUMO HTRF inh: inactive

How did COc1cc2c(cc1OC)C(C)N(C(=O)c1cc(Cl)nc(Cl)c1)CC2 (stereo unspecified) do in these assays?
VIM-2 inhibitor: inactive; core dimer inh: inactive; PHOSPHO1 block: inactive; IMP-1 inh: inactive; HCV NS3 hel inh: inactive; SUMO HTRF inh: inactive

What do the screens show for `Cc1ccc(S(=O)(=O)N2CCN(c3ccccc3)CC2)c(C)c1`?
VIM-2 inhibitor: inactive; core dimer inh: inactive; PHOSPHO1 block: inactive; IMP-1 inh: inactive; HCV NS3 hel inh: inactive; SUMO HTRF inh: inactive

Results for CCOC(=O)c1ccccc1NC(=O)CN1C(=O)NC(C)(CCc2ccccc2)C1=O (stereo unspecified) ?
core dimer inh: inactive

Results for COc1ccccc1CNC(=O)N1CCN(c2ccccc2C)CC1 ?
VIM-2 inhibitor: inactive; core dimer inh: inactive; PHOSPHO1 block: inactive; IMP-1 inh: 52.5; HCV NS3 hel inh: inactive; SUMO HTRF inh: inactive

How did CC(C)[C@H](NC(=O)C1CCN(C(=O)[C@H](Cc2ccccc2)NC(=O)OC(C)(C)C)CC1)C(=O)O do in these assays?
VIM-2 inhibitor: inactive; core dimer inh: inactive; PHOSPHO1 block: 60.6; IMP-1 inh: inactive; HCV NS3 hel inh: inactive; SUMO HTRF inh: inactive

What do the screens show for `Cn1cnc2c1c(=O)n(Cc1cccc(Cl)c1)c(=O)n2C`?
VIM-2 inhibitor: inactive; core dimer inh: inactive; PHOSPHO1 block: inactive; IMP-1 inh: inactive; HCV NS3 hel inh: inactive; SUMO HTRF inh: inactive

What do the screens show for `NC(=O)c1cc(C(=O)c2ccc(Cl)cc2Cl)c[nH]1`?
VIM-2 inhibitor: inactive; core dimer inh: inactive; PHOSPHO1 block: 64.3; IMP-1 inh: inactive; HCV NS3 hel inh: inactive; SUMO HTRF inh: inactive

What do the screens show for `O=[N+]([O-])c1cc(-c2ccc(C(=S)N3CCOCC3)o2)ccc1Cl`?
VIM-2 inhibitor: inactive; core dimer inh: inactive; PHOSPHO1 block: 61; IMP-1 inh: inactive; HCV NS3 hel inh: inactive; SUMO HTRF inh: inactive

What do the screens show for `Clc1ccc(CSc2nnc(-c3cccnc3)n2Cc2ccco2)c(Cl)c1`?
VIM-2 inhibitor: inactive; core dimer inh: 48; PHOSPHO1 block: inactive; IMP-1 inh: inactive; HCV NS3 hel inh: inactive; SUMO HTRF inh: inactive

How did CCCC(C)c1nnc(NC(=O)C2CC(=O)N(CCc3ccc(F)cc3)C2)s1 (stereo unspecified) do in these assays?
VIM-2 inhibitor: inactive; core dimer inh: inactive; PHOSPHO1 block: inactive; IMP-1 inh: inactive; HCV NS3 hel inh: inactive; SUMO HTRF inh: inactive

How did CC1CCCC(C)N1C(=O)COc1ccc(F)cc1 (stereo unspecified) do in these assays?
VIM-2 inhibitor: inactive; core dimer inh: inactive; PHOSPHO1 block: inactive; IMP-1 inh: inactive; HCV NS3 hel inh: inactive; SUMO HTRF inh: inactive

How did Cc1cc(=O)oc2cc(NC(=O)Cc3ccccc3[N+](=O)[O-])ccc12 do in these assays?
VIM-2 inhibitor: inactive; core dimer inh: inactive; PHOSPHO1 block: inactive; IMP-1 inh: inactive; HCV NS3 hel inh: inactive; SUMO HTRF inh: inactive

What do the screens show for `CC(=O)N1CCN(C(=S)c2ccc(-c3ccc(Cl)cc3)o2)CC1`?
VIM-2 inhibitor: inactive; core dimer inh: inactive; PHOSPHO1 block: 74; IMP-1 inh: inactive; HCV NS3 hel inh: inactive; SUMO HTRF inh: inactive

Results for CC1(C)C(C#N)=C(N)Oc2c1c(=O)oc1ccccc21 ?
VIM-2 inhibitor: inactive; core dimer inh: inactive; PHOSPHO1 block: inactive; IMP-1 inh: 4.9; HCV NS3 hel inh: inactive; SUMO HTRF inh: inactive

How did CCOC(=O)C(CC(=O)Nc1nc(C(C)=O)c(C)s1)C(C)c1ccccc1 (stereo unspecified) do in these assays?
VIM-2 inhibitor: inactive; core dimer inh: inactive; PHOSPHO1 block: inactive; IMP-1 inh: inactive; HCV NS3 hel inh: inactive; SUMO HTRF inh: inactive

Results for Cc1csc(NC(=O)c2nc3nccc(C)n3n2)n1 ?
VIM-2 inhibitor: inactive; core dimer inh: inactive; PHOSPHO1 block: inactive; IMP-1 inh: inactive; HCV NS3 hel inh: inactive; SUMO HTRF inh: inactive

Results for O=C(OCc1cc(=O)n2c(n1)sc1ccccc12)c1ccc(O)cc1 ?
VIM-2 inhibitor: inactive; core dimer inh: 50; PHOSPHO1 block: inactive; IMP-1 inh: inactive; HCV NS3 hel inh: inactive; SUMO HTRF inh: inactive

How did Cc1cccc(NC(=O)Cc2ccc(-c3ccccc3)cc2)n1 do in these assays?
VIM-2 inhibitor: inactive; core dimer inh: inactive; PHOSPHO1 block: inactive; IMP-1 inh: 12; HCV NS3 hel inh: inactive; SUMO HTRF inh: inactive

Results for COc1ccc(S(N)(=O)=O)cc1C(=O)NCCCN1CCN(c2cccc(Cl)c2)CC1 ?
VIM-2 inhibitor: inactive; core dimer inh: inactive; PHOSPHO1 block: 66; IMP-1 inh: inactive; HCV NS3 hel inh: inactive; SUMO HTRF inh: inactive

How did N#CCCN(C(=O)Nc1ccc(Cl)cc1)c1ccccc1 do in these assays?
VIM-2 inhibitor: inactive; core dimer inh: inactive; PHOSPHO1 block: inactive; IMP-1 inh: inactive; HCV NS3 hel inh: inactive; SUMO HTRF inh: inactive

What do the screens show for `CCCCc1nc(C(N)=O)c2[nH]c(=O)n(-c3ccc(OCC)cc3)c2n1`?
VIM-2 inhibitor: inactive; core dimer inh: inactive; PHOSPHO1 block: inactive; IMP-1 inh: inactive; HCV NS3 hel inh: inactive; SUMO HTRF inh: inactive

How did CC(C)Oc1ccccc1C1NC(=O)CCC1[N+](=O)[O-] (stereo unspecified) do in these assays?
VIM-2 inhibitor: inactive; core dimer inh: inactive; PHOSPHO1 block: inactive; IMP-1 inh: inactive; HCV NS3 hel inh: inactive; SUMO HTRF inh: inactive

What do the screens show for `OCC1(Cc2ccccc2F)CCCN(Cc2c(F)ccc(F)c2F)C1` (stereo unspecified)?
VIM-2 inhibitor: inactive; core dimer inh: inactive; PHOSPHO1 block: inactive; IMP-1 inh: inactive; HCV NS3 hel inh: inactive; SUMO HTRF inh: inactive

How did Cc1cc2ccccc2n2c(SCC(=O)N3CCOCC3)nnc12 do in these assays?
VIM-2 inhibitor: 8.0; core dimer inh: inactive; PHOSPHO1 block: inactive; IMP-1 inh: inactive; HCV NS3 hel inh: inactive; SUMO HTRF inh: inactive

What do the screens show for `Cn1c(N)c(C#N)c2c(c1=S)CSC(C)(C)C2`?
VIM-2 inhibitor: inactive; core dimer inh: inactive; PHOSPHO1 block: 91; IMP-1 inh: inactive; HCV NS3 hel inh: inactive; SUMO HTRF inh: inactive

How did Cc1ccc(-c2nc3ccccc3o2)cc1NC(=S)NC(=O)/C=C/c1ccco1 do in these assays?
VIM-2 inhibitor: inactive; core dimer inh: 55.7; PHOSPHO1 block: inactive; IMP-1 inh: inactive; HCV NS3 hel inh: inactive; SUMO HTRF inh: inactive

How did COc1ccc(C)cc1NC(=O)C(Sc1nnnn1C)c1ccccc1 (stereo unspecified) do in these assays?
VIM-2 inhibitor: inactive; core dimer inh: inactive; PHOSPHO1 block: inactive; IMP-1 inh: inactive; HCV NS3 hel inh: inactive; SUMO HTRF inh: inactive

What do the screens show for `Cc1ccc2nc(-c3ccccc3N)[nH]c2c1`?
VIM-2 inhibitor: inactive; core dimer inh: inactive; PHOSPHO1 block: inactive; IMP-1 inh: inactive; HCV NS3 hel inh: inactive; SUMO HTRF inh: inactive
